Laboratory results taken from ChEMBL document CHEMBL4346667 (Eur J Med Chem, 2019).
The source made the active and inactive calls. No cut-off for these calls is given here.

Assays:
[1] = test system: MCF7; assay: Cell cycle arrest in human MCF7 cells assessed as accumulation of cells at G2/M phase at 10 uM up to 48 hrs by propidium iodide double staining based flow cytometric analysis; format: functional
[2] = test system: MCF7; assay: Induction of apoptosis in human MCF7 cells at 1 uM after 48 hrs by Annexin V-FITC/propidium iodide staining-based flow cytometric analysis; format: functional, cell-based
How it was run: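 Log-phase cells were seeded and treated after adhering, for 48 h in cycles of 6 h on and 6 h off. Cells were stained with annexin V (1 µg/mL) and PI (0.5 µg/mL) in Ca2+-enriched binding buffer for 15 min in the dark at room temperature. 10,000 events were read by flow cytometry (FL1 vs FL2). Apoptosis was the sum of early and late stages. At least three repeats.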

[3] = test system: MCF7; assay: Antitumor activity against human MCF7 cells xenografted in BALB/c nude mouse assessed as tumor weight at 40 mg/kg administered for a week; format: functional
How it was run: (§1)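 Male BALB/c nude mice, 4 weeks old, 15-20 g. Log-phase MCF-7 cells in DMEM, 0.1 mL of 1×10^6 cells/mL, injected subcutaneously into the hind leg. Calipers twice weekly; at about 90 mm3, groups of 5. Vehicle was isotonic saline plus 0.005% DMSO. Injected at 40 mg/kg for a week; tumour volume recorded daily.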

[4] = test system: MCF7; assay: Antitumor activity against human MCF7 cells xenografted in BALB/c nude mouse assessed as inhibition of tumor growth at 40 mg/kg administered for a week; format: functional; how it was run: as §1
[5] = test system: MCF7; assay: Induction of apoptosis in human MCF7 cells assessed as viable cells at 5 uM after 6 hrs by Annexin V-FITC/propidium iodide staining-based flow cytometric analysis (reference value: 92.8%); format: functional; settings: MCF7, 6 h, read-out: Activity
[6] = test system: MCF7; assay: Induction of apoptosis in human MCF7 cells assessed as early apoptotic cells at 5 uM after 6 hrs by Annexin V-FITC/propidium iodide staining-based flow cytometric analysis (reference value: 2%); format: functional
How it was run: (§2)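 Log-phase cells seeded in 6-well plates and treated after adhesion; incubated in cycles of 6 h on/6 h off up to 48 h. Collected after PBS washes and trypsin, resuspended in Ca2+-enriched binding buffer. Stained with annexin V (1 µg/mL) plus PI (0.5 µg/mL) 15 min in the dark at room temperature. 10,000 events, FL1 vs FL2. At least three repeats.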

[7] = test system: MCF7; assay: Induction of apoptosis in human MCF7 cells assessed as late apoptotic cells at 5 uM after 6 hrs by Annexin V-FITC/propidium iodide staining-based flow cytometric analysis (reference value: 4.7%); format: functional; how it was run: as §2
[8] = test system: MCF7; assay: Induction of apoptosis in human MCF7 cells assessed as early apoptotic cells at 10 uM after 6 hrs by Annexin V-FITC/propidium iodide staining-based flow cytometric analysis (reference value: 2%); format: functional; how it was run: as §2
[9] = test system: MCF7; assay: Induction of apoptosis in human MCF7 cells assessed as late apoptotic cells at 10 uM after 6 hrs by Annexin V-FITC/propidium iodide staining-based flow cytometric analysis (reference value: 4.7%); format: functional; how it was run: as §2
[10] = test system: MCF7; assay: Induction of apoptosis in human MCF7 cells assessed as necrotic cells at 10 uM after 6 hrs by Annexin V-FITC/propidium iodide staining-based flow cytometric analysis (reference value: 0.5%); format: functional
[11] = test system: MCF7; assay: Induction of apoptosis in human MCF7 cells assessed as viable cells at 25 uM after 6 hrs by Annexin V-FITC/propidium iodide staining-based flow cytometric analysis (reference value: 92.8%); format: functional; settings: MCF7, 6 h, read-out: Activity
[12] = test system: MCF7; assay: Induction of apoptosis in human MCF7 cells assessed as necrotic cells at 25 uM after 6 hrs by Annexin V-FITC/propidium iodide staining-based flow cytometric analysis (reference value: 0.5%); format: functional
[13] = test system: MCF7; assay: Induction of apoptosis in human MCF7 cells assessed as late apoptotic cells at 50 uM after 6 hrs by Annexin V-FITC/propidium iodide staining-based flow cytometric analysis (reference value: 4.7%); format: functional; how it was run: as §2
[14] = test system: MCF7; assay: Induction of apoptosis in human MCF7 cells assessed as necrotic cells at 50 uM after 6 hrs by Annexin V-FITC/propidium iodide staining-based flow cytometric analysis (reference value: 0.5%); format: functional
[15] = test system: MCF7; assay: Induction of apoptosis in human MCF7 cells assessed as viable cells at 1 uM after 24 hrs by Annexin V-FITC/propidium iodide staining-based flow cytometric analysis (reference value: 92.1%); format: functional; settings: MCF7, 24 h, read-out: Activity
[16] = test system: MCF7; assay: Induction of apoptosis in human MCF7 cells assessed as late apoptotic cells at 1 uM after 24 hrs by Annexin V-FITC/propidium iodide staining-based flow cytometric analysis (reference value: 5.6%); format: functional; how it was run: as §2
[17] = test system: MCF7; assay: Induction of apoptosis in human MCF7 cells assessed as late apoptotic cells at 10 uM after 24 hrs by Annexin V-FITC/propidium iodide staining-based flow cytometric analysis (reference value: 5.6%); format: functional; how it was run: as §2
[18] = test system: MCF7; assay: Induction of apoptosis in human MCF7 cells assessed as viable cells at 25 uM after 24 hrs by Annexin V-FITC/propidium iodide staining-based flow cytometric analysis (reference value: 92.1%); format: functional; settings: MCF7, 24 h, read-out: Activity
[19] = test system: MCF7; assay: Induction of apoptosis in human MCF7 cells assessed as necrotic cells at 25 uM after 24 hrs by Annexin V-FITC/propidium iodide staining-based flow cytometric analysis (reference value: 0.2%); format: functional
[20] = test system: MCF7; assay: Induction of apoptosis in human MCF7 cells assessed as viable cells at 50 uM after 24 hrs by Annexin V-FITC/propidium iodide staining-based flow cytometric analysis (reference value: 92.1%); format: functional; settings: MCF7, 24 h, read-out: Activity
[21] = test system: MCF7; assay: Induction of apoptosis in human MCF7 cells assessed as late apoptotic cells at 2505 uM after 24 hrs by Annexin V-FITC/propidium iodide staining-based flow cytometric analysis (reference value: 5.6%); format: functional; how it was run: as §2
[22] = test system: MCF7; assay: Induction of apoptosis in human MCF7 cells assessed as viable cells at 1 uM after 48 hrs by Annexin V-FITC/propidium iodide staining-based flow cytometric analysis (reference value: 87.9%); format: functional; settings: MCF7, 48 h, read-out: Activity
[23] = test system: MCF7; assay: Induction of apoptosis in human MCF7 cells assessed as late apoptotic cells at 1 uM after 48 hrs by Annexin V-FITC/propidium iodide staining-based flow cytometric analysis (reference value: 2.8%); format: functional; how it was run: as §2
[24] = test system: MCF7; assay: Induction of apoptosis in human MCF7 cells assessed as viable cells at 10 uM after 48 hrs by Annexin V-FITC/propidium iodide staining-based flow cytometric analysis (reference value: 87.9%); format: functional; settings: MCF7, 48 h, read-out: Activity
[25] = test system: MCF7; assay: Induction of apoptosis in human MCF7 cells assessed as early apoptotic cells at 10 uM after 48 hrs by Annexin V-FITC/propidium iodide staining-based flow cytometric analysis (reference value: 9.1%); format: functional; how it was run: as §2
[26] = test system: MCF7; assay: Induction of apoptosis in human MCF7 cells assessed as late apoptotic cells at 10 uM after 48 hrs by Annexin V-FITC/propidium iodide staining-based flow cytometric analysis (reference value: 2.8%); format: functional; how it was run: as §2
[27] = test system: MCF7; assay: Induction of apoptosis in human MCF7 cells assessed as necrotic cells at 10 uM after 24 hrs by Annexin V-FITC/propidium iodide staining-based flow cytometric analysis (reference value: 0.1%); format: functional
[28] = test system: MCF7; assay: Induction of apoptosis in human MCF7 cells assessed as viable cells at 25 uM after 48 hrs by Annexin V-FITC/propidium iodide staining-based flow cytometric analysis (reference value: 87.9%); format: functional; settings: MCF7, 48 h, read-out: Activity
[29] = test system: MCF7; assay: Induction of apoptosis in human MCF7 cells assessed as late apoptotic cells at 25 uM after 48 hrs by Annexin V-FITC/propidium iodide staining-based flow cytometric analysis (reference value: 2.8%); format: functional; how it was run: as §2

COc1cc([C@@H]2c3cc4c(cc3[C@@H](O[C@@H]3O[C@@H]5CO[C@@H](C)O[C@H]5[C@H](O)[C@H]3O)[C@H]3COC(=O)[C@H]23)OCO4)cc(OC)c1O [ETOPOSIDE]
Activity [1]: Active | Activity [2]: inactive | Activity [3]: 0.834 g | inhibition in vivo at 40 mg/kg [4]: 43.2% | viability at 5 µM [5]: 89.7% | Activity [6]: 2% | Activity [7]: 7.6% | Activity [8]: 2.2% | Activity [9]: 9.1% | Activity [10]: 1% | viability at 25 µM [11]: 90.6% | Activity [12]: 0.8% | Activity [13]: 4.6% | Activity [14]: 0.8% | viability at 1 µM [15]: 90.7% | Activity [16]: 6.8% | Activity [17]: 11.5% | viability at 25 µM [18]: 81.1% | Activity [19]: 0.8% | viability at 50 µM [20]: 73.9% | Activity [21]: 12.7% | viability at 1 µM [22]: 79.1% | Activity [23]: 6% | viability at 10 µM [24]: 20.7% | Activity [25]: 60.5% | Activity [26]: 17.5% | Activity [27]: 1.4% | viability at 25 µM [28]: 25.7% | Activity [29]: 19.7%
